Results reported in article PMC3116947 (Journal of Molecular Recognition, 2010).
Ends that are not written are not given here.

Columns and labels:
[1] = target: E171A mutant of cSH3 domain (cSH3_E171A) of Grb2 (Homo sapiens, UniProt P62993, E171A); assay: ITC binding of G1 and G2 peptides to cSH3_E171A; conditions: SD
Outline: (§1)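 Human Grb2 cSH3 domain (wildtype or point mutant) expressed in E. coli Rosetta2(DE3), purified by Ni-NTA and size-exclusion chromatography. 12-mer human Gab1 peptides, concentration measured gravimetrically. ITC at 25 °C in 50 mM Tris pH 8.0, 200 mM NaCl, 1 mM EDTA, 5 mM β-mercaptoethanol: 25 injections of 2–8 mM peptide into 50–200 µM cSH3. Kd from one-site non-linear least-squares fit; 3–4 independent runs, SD.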

[2] = target: E174A mutant of cSH3 domain (cSH3_E174A) of Grb2 (Homo sapiens, UniProt P62993, E174A); assay: ITC binding of G1 and G2 peptides to cSH3_E174A
Outline: as §1

[3] = target: D187A mutant of cSH3 domain (cSH3_D187A) of Grb2 (Homo sapiens, UniProt P62993, D187A); assay: ITC binding of G1 and G2 peptides to cSH3_D187A; conditions: SD
Outline: as §1

[4] = target: D190A mutant of cSH3 domain (cSH3_D190A) of Grb2 (Homo sapiens, UniProt P62993, D190A); assay: ITC binding of G1 and G2 peptides to cSH3_D190A; conditions: SD
Outline: as §1

cSH3 domain of Grb2 = cSH3 domain of Grb2 (Homo sapiens, UniProt P62993); assay: ITC binding of Gab1-derived peptides to wildtype cSH3 domain of Grb2; conditions: binding affinity (Kd), 50 mM Tris, pH 8.0, 25 °C (Figure 3a)
cSH3 domain of Grb2, sequence (P62993 156-215 limits assumed): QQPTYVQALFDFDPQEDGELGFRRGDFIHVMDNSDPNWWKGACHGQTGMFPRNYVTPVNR

E174A mutant of cSH3 domain (cSH3_E174A) of Grb2, sequence (P62993 156-215 E174A limits assumed): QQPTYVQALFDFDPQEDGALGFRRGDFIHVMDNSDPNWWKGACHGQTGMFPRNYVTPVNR
D190A mutant of cSH3 domain (cSH3_D190A) of Grb2, sequence (P62993 156-215 D190A limits assumed): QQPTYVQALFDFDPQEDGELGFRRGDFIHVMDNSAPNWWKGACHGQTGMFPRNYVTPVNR
E171A mutant of cSH3 domain (cSH3_E171A) of Grb2, sequence (P62993 156-215 E171A limits assumed): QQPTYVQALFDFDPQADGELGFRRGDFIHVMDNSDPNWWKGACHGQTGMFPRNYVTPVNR
D187A mutant of cSH3 domain (cSH3_D187A) of Grb2, sequence (P62993 156-215 D187A limits assumed): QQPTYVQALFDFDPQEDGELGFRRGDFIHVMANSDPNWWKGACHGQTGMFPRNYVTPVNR

Row | Kd [1] | Kd [2] | Kd [3] | Kd [4] | Kd (cSH3 domain of Grb2; in the absence of NaCl) | Kd (cSH3 domain of Grb2; in the presence of 500 mM NaCl) | Sequence
1 | 158 ± 1 µM | > 1000 µM | 182 ± 3 µM | 77 ± 6 µM |  |  | PPPVDRNLKPDR [Peptide G2]
2 | 444 ± 55 µM | > 1000 µM | 171 ± 8 µM | 177 ± 17 µM | ~50 µM | ~200 µM | DIPPPRPPKPHP [Peptide G1]
